# Values joined by “and” are separate entries in the source; they are usually repeats but may differ in a detail not shown here. Identical values can stand only once. Like-named read-outs stand apart in the source and are kept apart here.
# Assays:
# human sperm [1] = test: CASA: progesterone-induced hyperactivated motility; type: cell-based; conditions: 10 μM compound, 100 nM progesterone, HAM measured after 4 h
# CatSper [2] = molecular target: T1, CatSper (Homo sapiens, UniProt Q7RTX7+Q86XQ3+Q8NEC5+Q96P56); test: Progesterone-induced calcium uptake; type: cell-based
# [3] = AlamarBlue cytotoxicity assay in human sperm; type: cell-based; conditions: human, human sperm
# Outline: (§1)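 Sperm isolated by centrifugation: liquefied at 37 °C, HTF-washed twice, 800×g, resuspended in Low/Low (low pH/low K+) buffer. Mixed with test compound (2.2x in Low/Low). 8 half-log concentrations, 100 μM to 32 nM final, in duplicate. AlamarBlue at 37 °C, 560/590 nm fluorescence every 15 min over 3 h. IC50 from concentration-response fit.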
# human SLO3 and LRRC52 = molecular target: T2, human SLO3 and LRRC52 (Homo sapiens, UniProt A8MYU2); type: cell-based; conditions: for hSLO3 current in the presence of compound, % of control: 10 μM, +60 mV, n=5 cells, mean±SD in text; for inhibition at 10 µM: HEK293, read-out: Inhibition at 10 μM [%] hSlo3
# T2 sequence (A8MYU2 1-1149): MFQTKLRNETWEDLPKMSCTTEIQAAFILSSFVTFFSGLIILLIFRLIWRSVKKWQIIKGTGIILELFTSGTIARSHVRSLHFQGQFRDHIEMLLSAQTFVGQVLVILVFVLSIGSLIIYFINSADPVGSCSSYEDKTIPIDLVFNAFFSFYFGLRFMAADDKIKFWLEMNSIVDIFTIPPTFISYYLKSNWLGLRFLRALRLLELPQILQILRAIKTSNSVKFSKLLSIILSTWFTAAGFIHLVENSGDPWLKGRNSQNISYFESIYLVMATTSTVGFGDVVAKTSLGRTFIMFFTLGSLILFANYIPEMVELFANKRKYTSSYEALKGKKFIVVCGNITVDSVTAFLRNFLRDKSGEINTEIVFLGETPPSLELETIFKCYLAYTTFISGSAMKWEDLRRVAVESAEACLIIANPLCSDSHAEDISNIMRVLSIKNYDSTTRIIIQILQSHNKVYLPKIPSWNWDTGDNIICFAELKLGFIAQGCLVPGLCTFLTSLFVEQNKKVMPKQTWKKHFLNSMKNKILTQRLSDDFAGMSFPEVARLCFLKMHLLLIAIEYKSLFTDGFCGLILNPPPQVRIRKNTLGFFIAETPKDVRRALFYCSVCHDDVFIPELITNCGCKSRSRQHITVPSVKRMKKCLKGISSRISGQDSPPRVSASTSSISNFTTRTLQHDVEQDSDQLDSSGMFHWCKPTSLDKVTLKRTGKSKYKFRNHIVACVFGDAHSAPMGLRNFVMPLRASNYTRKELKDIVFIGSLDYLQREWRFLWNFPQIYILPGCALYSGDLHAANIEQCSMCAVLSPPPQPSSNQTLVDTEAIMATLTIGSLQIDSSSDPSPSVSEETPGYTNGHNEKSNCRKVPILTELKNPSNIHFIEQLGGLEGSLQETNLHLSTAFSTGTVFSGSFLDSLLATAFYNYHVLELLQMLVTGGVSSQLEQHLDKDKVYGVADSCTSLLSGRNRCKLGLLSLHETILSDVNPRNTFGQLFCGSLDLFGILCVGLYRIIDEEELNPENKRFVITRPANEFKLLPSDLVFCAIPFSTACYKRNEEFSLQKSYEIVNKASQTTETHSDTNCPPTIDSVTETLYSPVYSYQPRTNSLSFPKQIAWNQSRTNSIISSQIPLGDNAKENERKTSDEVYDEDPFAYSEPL
# T2 sequence (Q8N7C0 24-313 partner): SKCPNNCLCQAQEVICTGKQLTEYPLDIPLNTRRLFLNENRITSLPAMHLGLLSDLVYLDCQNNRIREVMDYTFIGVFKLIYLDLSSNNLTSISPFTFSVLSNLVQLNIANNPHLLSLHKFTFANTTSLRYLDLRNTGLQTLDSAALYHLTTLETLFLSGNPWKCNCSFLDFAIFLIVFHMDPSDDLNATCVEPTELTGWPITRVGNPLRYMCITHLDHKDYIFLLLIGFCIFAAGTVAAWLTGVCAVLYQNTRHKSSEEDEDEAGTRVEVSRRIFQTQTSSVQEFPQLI
# CatSper [4] = molecular target: T1, CatSper; test: Whole cell patch clamp electrophysiology of ICatSper in human sperm; type: cell-based; conditions: for Inhibition (block) of the inward ICatSper: 10 μM compound, human sperm, CsDVF
# Outline: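 Swim-up sperm, seal at cytoplasmic droplet in HS buffer (pH 7.4), 12–18 MΩ pipettes with CsDVF internal. Break-in by 1 ms 450 mV pulses. Control current in CsDVF bath, then 10 μM compound for ~8–10 s. Ramp −80 to +80 mV from 0 mV every 3 s. Current density at ±80 mV, room temperature. Washout with CsDVF.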
# [5] = AlamarBlue cytotoxicity assay in IMR-90 fibroblasts; type: cell-based, human; conditions: human, IMR-90 lung fibroblast cells
# Outline: (§2)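 IMR-90 lung fibroblasts cultured 2 weeks in EMEM + 10% FBS, split 2–4 days before use, trypsin-EDTA detached and resuspended in culture medium. Added to test compound (2.2x in Low/Low buffer). 8 half-log concentrations, 100 μM to 32 nM final, in duplicate. AlamarBlue added, 37 °C, fluorescence 560/590 nm read every 30 min over 7 h. IC50 from concentration-response fit.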
# IMR‐90 fibroblasts = test: as above; type: cell-based, human; conditions: at concentrations fully inhibiting CatSper; AlamarBlue, 2 h
# Outline: as §2
# hNav1.5 = hNav1.5 (Homo sapiens, UniProt Q14524); test: hNav1.5 manual patch-clamp in CHO cells; type: cell-based; conditions: read-out: Inhibition at 10 μM [%] hNav1.5
# human sperm [6] = test: Computer-aided sperm analysis; type: cell-based; conditions: 10 μM, 4 h incubation with human sperm
# Outline: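 Motile sperm selected by swim-up into bicarbonate-free HAM's-F10 (37 °C, 5% CO2, 1 h), ≥10×10^6 cells/mL. Incubated 4 h with increasing test compound concentrations. CASA at 37 °C gives total and progressive motility from VAP, VSL, VCL, LIN and STR, as % of population. ≥10 fields/≥200 cells. Mean±SEM of ≥3 experiments; one-way ANOVA with Dunnett's test.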
# hCav1.2 = hCav1.2 (Homo sapiens, UniProt Q13936); test: hCav1.2 FLIPR assay in stably expressing cell line; type: cell-based; conditions: read-out: Inhibition at 10 μM [%] hCav1.2
# hERG = hERG (Homo sapiens, UniProt Q12809); test: hERG manual patch-clamp in HEK293 cells; type: cell-based; conditions: HEK293 cells expressing hERG
# human sperm [7] = test: CASA: PGE1-induced hyperactivated motility; type: cell-based; conditions: 100 nM compound, 100 nM PGE1, HAM measured after 4 h
# CatSper [8] = molecular target: T1, CatSper; conditions: reported previously; cited from earlier work
# human sperm [9] = test: AlamarBlue cytotoxicity assay in human sperm; type: cell-based; conditions: human sperm and IMR‐90 fibroblasts
# Outline: as §1
# [10] = read-out: Inhibition at 10 μM [%] CatSper
# [11] = read-out: Inhibition (block) of the inward ICatSper
# hNav1.5, sequence (Q14524 whole entry): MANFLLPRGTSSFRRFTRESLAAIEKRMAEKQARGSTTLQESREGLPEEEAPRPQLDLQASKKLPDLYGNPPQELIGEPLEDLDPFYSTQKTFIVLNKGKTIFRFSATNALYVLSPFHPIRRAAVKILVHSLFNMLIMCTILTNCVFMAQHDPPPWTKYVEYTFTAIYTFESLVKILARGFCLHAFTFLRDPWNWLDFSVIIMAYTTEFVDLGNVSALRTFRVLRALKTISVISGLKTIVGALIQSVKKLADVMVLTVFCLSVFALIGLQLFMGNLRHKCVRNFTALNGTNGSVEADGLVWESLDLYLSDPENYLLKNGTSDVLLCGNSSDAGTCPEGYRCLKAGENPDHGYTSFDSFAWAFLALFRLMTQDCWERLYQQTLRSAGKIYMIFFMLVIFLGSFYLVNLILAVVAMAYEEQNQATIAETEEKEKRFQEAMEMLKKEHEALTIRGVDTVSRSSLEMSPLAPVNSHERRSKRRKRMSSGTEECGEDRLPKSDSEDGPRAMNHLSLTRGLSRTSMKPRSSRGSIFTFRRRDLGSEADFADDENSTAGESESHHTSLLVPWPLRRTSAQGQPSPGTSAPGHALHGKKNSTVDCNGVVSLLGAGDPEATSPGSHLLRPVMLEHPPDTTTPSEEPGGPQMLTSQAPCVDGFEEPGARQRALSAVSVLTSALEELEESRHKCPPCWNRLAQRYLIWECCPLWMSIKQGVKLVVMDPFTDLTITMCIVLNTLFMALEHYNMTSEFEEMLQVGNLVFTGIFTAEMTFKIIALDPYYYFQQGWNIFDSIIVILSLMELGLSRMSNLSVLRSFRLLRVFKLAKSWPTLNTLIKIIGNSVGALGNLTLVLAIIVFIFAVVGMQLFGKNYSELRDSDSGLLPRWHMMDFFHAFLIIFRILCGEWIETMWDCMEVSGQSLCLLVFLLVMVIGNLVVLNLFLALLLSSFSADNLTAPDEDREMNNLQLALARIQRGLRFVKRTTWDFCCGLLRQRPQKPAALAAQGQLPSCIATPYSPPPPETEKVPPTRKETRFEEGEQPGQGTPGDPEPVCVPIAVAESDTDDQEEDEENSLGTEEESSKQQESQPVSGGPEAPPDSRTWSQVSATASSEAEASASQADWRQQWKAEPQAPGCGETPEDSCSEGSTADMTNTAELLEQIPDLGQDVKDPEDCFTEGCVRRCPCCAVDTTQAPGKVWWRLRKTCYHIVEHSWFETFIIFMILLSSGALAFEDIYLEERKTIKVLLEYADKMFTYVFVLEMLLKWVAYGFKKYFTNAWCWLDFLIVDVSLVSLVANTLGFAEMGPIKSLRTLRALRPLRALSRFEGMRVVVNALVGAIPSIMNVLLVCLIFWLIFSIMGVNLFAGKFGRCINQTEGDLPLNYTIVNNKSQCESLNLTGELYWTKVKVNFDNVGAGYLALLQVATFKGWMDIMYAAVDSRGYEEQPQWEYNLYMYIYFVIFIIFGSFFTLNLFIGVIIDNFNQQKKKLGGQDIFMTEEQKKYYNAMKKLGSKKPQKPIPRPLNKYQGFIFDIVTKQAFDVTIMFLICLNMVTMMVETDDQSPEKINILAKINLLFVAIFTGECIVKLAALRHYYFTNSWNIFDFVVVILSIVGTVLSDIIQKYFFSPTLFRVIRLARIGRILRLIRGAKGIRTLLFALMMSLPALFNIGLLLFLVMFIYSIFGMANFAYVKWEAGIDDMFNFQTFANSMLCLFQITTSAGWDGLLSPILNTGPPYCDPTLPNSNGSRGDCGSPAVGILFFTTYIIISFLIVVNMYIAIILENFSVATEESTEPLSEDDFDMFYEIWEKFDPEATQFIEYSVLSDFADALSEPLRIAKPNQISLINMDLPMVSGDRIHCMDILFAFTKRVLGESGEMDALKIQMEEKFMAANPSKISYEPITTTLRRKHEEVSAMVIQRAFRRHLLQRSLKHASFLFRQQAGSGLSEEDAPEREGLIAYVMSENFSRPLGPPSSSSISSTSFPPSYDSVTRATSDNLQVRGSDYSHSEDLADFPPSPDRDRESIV
# hERG, sequence (Q12809 whole entry): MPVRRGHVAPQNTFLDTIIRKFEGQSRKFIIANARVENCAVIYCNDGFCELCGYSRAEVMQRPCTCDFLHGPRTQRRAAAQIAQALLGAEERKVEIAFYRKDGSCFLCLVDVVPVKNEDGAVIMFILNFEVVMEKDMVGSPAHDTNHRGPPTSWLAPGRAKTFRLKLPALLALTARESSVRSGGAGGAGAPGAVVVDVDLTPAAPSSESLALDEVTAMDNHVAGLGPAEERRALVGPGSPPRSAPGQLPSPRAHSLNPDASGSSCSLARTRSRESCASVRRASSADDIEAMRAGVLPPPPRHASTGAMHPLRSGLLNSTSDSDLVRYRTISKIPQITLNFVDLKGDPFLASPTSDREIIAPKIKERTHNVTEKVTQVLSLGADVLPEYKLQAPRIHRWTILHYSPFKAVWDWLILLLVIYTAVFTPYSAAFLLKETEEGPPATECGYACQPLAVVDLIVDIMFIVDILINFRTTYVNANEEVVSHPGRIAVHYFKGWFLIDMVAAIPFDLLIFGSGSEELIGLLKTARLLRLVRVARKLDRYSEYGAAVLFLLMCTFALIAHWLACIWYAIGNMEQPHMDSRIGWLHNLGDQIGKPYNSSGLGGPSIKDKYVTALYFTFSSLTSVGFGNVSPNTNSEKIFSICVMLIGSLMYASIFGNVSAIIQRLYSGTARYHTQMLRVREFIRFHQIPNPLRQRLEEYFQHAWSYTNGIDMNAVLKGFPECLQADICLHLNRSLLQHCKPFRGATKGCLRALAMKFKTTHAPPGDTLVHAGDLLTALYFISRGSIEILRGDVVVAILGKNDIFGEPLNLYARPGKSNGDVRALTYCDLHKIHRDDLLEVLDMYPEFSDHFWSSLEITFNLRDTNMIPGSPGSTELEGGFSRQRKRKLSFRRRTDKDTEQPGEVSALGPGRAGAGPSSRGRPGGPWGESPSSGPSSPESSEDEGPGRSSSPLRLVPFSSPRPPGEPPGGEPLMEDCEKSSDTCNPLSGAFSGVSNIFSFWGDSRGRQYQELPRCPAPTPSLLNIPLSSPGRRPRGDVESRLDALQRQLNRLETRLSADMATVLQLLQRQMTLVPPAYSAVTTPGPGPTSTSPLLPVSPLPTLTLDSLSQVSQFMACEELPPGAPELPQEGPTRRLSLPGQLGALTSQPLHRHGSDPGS
Compound,IC50 (CatSper [2]) [µM],"hSLO3 current in the presence of compound, % of control (human SLO3 and LRRC52)",inhibition at 10 µM (CatSper [4]; [10]) [%],inhibition at 10 µM (CatSper [4]; [11]) [%],IC50 at 3 h [3] [µM],IC50 at 7 h [5] [µM],inhibition at 10 µM (hNav1.5) [%],inhibition at 10 µM (hCav1.2) [%],also measured
"O=c1c2ccccc2c(Cc2ccc(Cl)cc2)nn1C1CCCNCC1 (stereo not drawn) [6 b, 2‐(Azepan‐4‐yl)‐4‐(4‐chlorobenzyl)phthalazin‐1(2H)‐one]",8.3 ± 1.1,66.3±8.5 % of control,100,,84 ± 10,68 ± 5,,,Reduction of progesterone-induced HAM (human sperm [1]): statistically significant; Inhibition (block) of the inward ICatSper (CatSper [4]): near complete inhibition; Effect on IMR‐90 viability (IMR‐90 fibroblasts): reduce viability slightly
"O=C(Nc1cccc(C(F)(F)F)c1)N1CCN(c2cccc(C(F)(F)F)c2)CC1 [4 a, N ,4‐Bis(3‐(trifluoromethyl)phenyl)piperazine‐1‐carboxamide]",4.9 ± 0.6,,83,84,> 100,> 100,95,65,"Reduction of progesterone-induced HAM (human sperm [1]): statistically significant; Progressive motility (CASA) (human sperm [6]): substantially reduced; Total motility (CASA) (human sperm [6]): substantially reduced; hSLO3 current in the presence of compound, % of control (human SLO3 and LRRC52; 10 µM): 24.6±9.1 % of control and 25 % of control; inhibition at 10 µM (human SLO3 and LRRC52): 75%"
"c1ccc(CN2CCC(c3c[nH]c4ccccc34)CC2)cc1 [2 l, 3‐(1‐benzylpiperidin‐4‐yl)‐1H‐indole]",> 100,,,,,,,,
"OC1(c2ccc(Cl)cc2)CCN(Cc2c[nH]c3ccccc23)CC1 [2 a, 4‐(4‐Chlorophenyl)‐1‐(1H‐indol‐3‐ylmethyl)‐4‐piperidinol]",7.5 ± 1.3,,73,65,> 100,> 100,77,39,Inhibition of PGE1-induced HAM (human sperm [7]): greatly reduced HAM; inhibition at 10 µM (hERG): 100%; Effect on IMR‐90 viability (IMR‐90 fibroblasts): reduce viability slightly
"Cc1cc(C)c2nc(C)cc(NCCc3ccccc3)c2c1 [3 a, 2,6,8‐Trimethyl‐N‐(2‐phenylethyl)‐4‐quinolinamine]",3.6 ± 0.6,58.5±12.5 % of control,96,,> 100,96 ± 5,94,10,inhibition at 10 µM (hERG): 100%; inhibition at 10 µM (human SLO3 and LRRC52): 42%; Inhibition (block) of the inward ICatSper (CatSper [4]): near complete inhibition
"COCC(=O)O[C@]1(CCN(C)CCCc2nc3ccccc3[nH]2)CCc2cc(F)ccc2[C@@H]1C(C)C [Mibefradil, reference compound]",,,,,25 ± 2,22 ± 1,,,Reversibility of CatSper block (CatSper [8]): irreversible loss of channel function; Separation between potencies for blocking calcium influx and cytotoxicity (human sperm [9]): low separation

# Continued, in another order:
IC50 (CatSper [2]) [µM],"hSLO3 current in the presence of compound, % of control (human SLO3 and LRRC52)",inhibition at 10 µM (CatSper [4]; [10]) [%],inhibition at 10 µM (CatSper [4]; [11]) [%],Compound,IC50 at 3 h [3] [µM],IC50 at 7 h [5] [µM],inhibition at 10 µM (hNav1.5) [%],inhibition at 10 µM (hCav1.2) [%],also measured
5.4 ± 0.4,,,,"CN1CCCC(n2nc(Cc3ccc(Cl)cc3)c3ccccc3c2=O)CC1 (stereo not drawn) [6 a, azelastine, reference compound]",,,,,
5.4 ± 0.6,101.5±6.4 % of control,,,"NC(N)=NC(=O)c1nc(Cl)c(N2CCCCCC2)nc1N [1 a, 3‐Amino‐5‐(azepan‐1‐yl)‐6‐chloro‐N‐(diaminomethylene)pyrazine‐2‐carboxamide]",> 100,> 100,68,4,inhibition at 10 µM (hERG): 92%; inhibition at 10 µM (human SLO3 and LRRC52): -2%
3.4 ± 0.4,83.2±7.8 % of control,,47,"N=c1n(CCN2CCCCC2)c2ccccc2n1CC(O)c1cccc(Br)c1 (stereo not drawn) [5 f, 1‐(3‐Bromophenyl)‐2‐(2‐imino‐3‐(2‐(piperidin‐1‐yl)ethyl)‐2,3‐dihydro‐1H‐benzo[d]imidazol‐1‐yl)ethan‐1‐ol]",> 100,83 ± 14,,,Progressive motility (CASA) (human sperm [6]): substantially reduced; Total motility (CASA) (human sperm [6]): substantially reduced; Reversibility of ICatSper block on washout (CatSper [4]; washed out with CsDVF after 10 μM compound): apparent irreversible loss of channel function
20 ± 1,,,89,"CCN(CC)CCNC(=O)C1CCN(c2ccc3nnc(-c4cccc(C)c4)n3n2)CC1 [7 a, N ‐(2‐(Diethylamino)ethyl)‐1‐(3‐(m–tolyl)‐[1,2,4]triazolo[4,3‐b]pyridazin‐6‐yl)piperidine‐4‐carboxamide]",> 100,> 100,,-9,"Reduction of progesterone-induced HAM (human sperm [1]): statistically significant; Progressive motility (CASA) (human sperm [6]): substantially reduced; Total motility (CASA) (human sperm [6]): substantially reduced; hSLO3 current in the presence of compound, % of control (human SLO3 and LRRC52; 10 µM): 37.5±5.6 % of control and 38 % of control"
> 100,,,,"N=C(N)NC(=O)c1nc(Cl)c(N)nc1N [1 d, amiloride, reference compound]",,,,,

# Source: article PMC9378630 (Chemmedchem, 2022)
